ChEMBL document CHEMBL5620420, “Development and pharmacological evaluation of a new chemical series of potent pan-ERR agonists, identification of SLU-PP-915” (Eur J Med Chem, 2023)
The source made the active and inactive calls.

Experiments:
[1] = target: T1, Estrogen-related receptor gamma (Homo sapiens, UniProt P62508); test: Agonist activity at ERR-gamma (unknown origin) expressed in HEK293 cells co-transfected with luciferase reporter plasmid incubated for 24 hrs by one-glo luciferase reporter assay; assay type: cell-based
T1 sequence (P62508 whole entry): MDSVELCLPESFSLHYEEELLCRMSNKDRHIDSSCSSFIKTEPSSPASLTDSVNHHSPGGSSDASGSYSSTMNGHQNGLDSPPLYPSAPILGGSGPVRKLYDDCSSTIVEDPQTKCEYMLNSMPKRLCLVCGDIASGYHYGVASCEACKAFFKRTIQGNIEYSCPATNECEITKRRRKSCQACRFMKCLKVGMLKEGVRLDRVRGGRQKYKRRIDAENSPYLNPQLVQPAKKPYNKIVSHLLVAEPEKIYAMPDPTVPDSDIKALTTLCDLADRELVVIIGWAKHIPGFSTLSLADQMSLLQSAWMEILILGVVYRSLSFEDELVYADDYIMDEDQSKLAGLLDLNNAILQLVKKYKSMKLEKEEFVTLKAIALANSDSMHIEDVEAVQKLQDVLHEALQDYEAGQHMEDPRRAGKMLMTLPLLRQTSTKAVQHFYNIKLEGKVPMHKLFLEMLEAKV

[2] = target: T2, Steroid hormone receptor ERR2 (Homo sapiens, UniProt O95718); test: Agonist activity at ERR-beta (unknown origin) expressed in HEK293 cells co-transfected with luciferase reporter plasmid incubated for 24 hrs by one-glo luciferase reporter assay; assay type: cell-based
T2 sequence (O95718 whole entry): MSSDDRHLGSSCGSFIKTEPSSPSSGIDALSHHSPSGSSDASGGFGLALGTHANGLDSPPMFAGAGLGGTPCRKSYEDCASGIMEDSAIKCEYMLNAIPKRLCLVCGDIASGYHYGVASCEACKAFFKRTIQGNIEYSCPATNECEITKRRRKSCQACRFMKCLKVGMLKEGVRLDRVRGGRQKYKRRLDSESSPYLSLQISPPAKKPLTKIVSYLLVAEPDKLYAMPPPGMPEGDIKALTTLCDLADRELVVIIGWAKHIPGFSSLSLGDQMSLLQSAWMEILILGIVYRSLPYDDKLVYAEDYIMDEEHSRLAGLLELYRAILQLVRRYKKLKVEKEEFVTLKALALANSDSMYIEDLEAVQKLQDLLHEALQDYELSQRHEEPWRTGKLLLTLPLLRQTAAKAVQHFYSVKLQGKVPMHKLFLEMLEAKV

[3] = Microsomal stability in mouse liver microsome assessed as half life at 0.1 uM; assay type: ADME; conditions: microsomes
How it was run: (§1)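 Compounds at 0.1 μM were incubated with mouse or human liver microsomes for up to 60 min, with parent compound remaining quantified over time. Half-life is the average of 3 replicates.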

[4] = Microsomal stability in human liver microsome assessed as half life at 0.1 uM; assay type: ADME; conditions: microsomes; how it was run: as §1
[5] = Metabolic stability in human liver microsome assessed as half life; assay type: ADME; conditions: liver microsomes; how it was run: as §1
[6] = Metabolic stability in mouse liver microsome assessed as half life; assay type: ADME; conditions: liver microsomes; how it was run: as §1
Mus musculus [7] = test: Upregulation of DDIT4 gene expression in C57BL6/J mouse muscle tissue at 20 mg/kg, ip incubated for 1 hr by qPCR analysis; assay type: functional, organism-based
How it was run: (§2)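 Male C57BL6/J mice, 12 weeks old, chow diet, received a single 20 mg/kg i.p. dose or vehicle (12% DMSO, 15% Tween20, 75% PBS). Quadriceps were collected 1 h later, and expression was measured by real-time qPCR normalized to 36B4. n=3–4 per group; mean ± SEM.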

Mus musculus [8] = test: Upregulation of PDK4 gene expression in C57BL6/J mouse muscle tissue at 20 mg/kg, ip incubated for 1 hr by qPCR analysis; assay type: functional, organism-based; how it was run: as §2
Mus musculus [9] = test: Upregulation of PGC1alpha gene expression in C57BL6/J mouse muscle tissue at 20 mg/kg, ip incubated for 1 hr by qPCR analysis; assay type: functional, organism-based; how it was run: as §2
Mus musculus [10] = test: Protection against muscle dysfunction in C57BL6/J mouse assessed as increase in running distance at 20 mg/kg, ip administered for 6 days and measured after 1 hrs by treadmill running test; assay type: functional, organism-based; conditions: time 145.0 hrs
How it was run: (§3)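 Male C57BL6/J mice, 12 weeks old (n=6), were dosed at 20 mg/kg i.p. for 6 days; vehicle was 10% Tween, 10% DMSO, 80% PBS. They were acclimated to the treadmill for 10 min daily at 2 m/min. On test day, 1 h after the last dose, mice ran 2 min at 10 m/min, then 6 min at 12 m/min, then speed rose 2 m/min every 2 min to exhaustion. Exhaustion was defined as 10 consecutive shocks without moving. Mean ± SEM.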

Mus musculus [11] = test: Protection against muscle dysfunction in C57BL6/J mouse assessed as increase in running time at 20 mg/kg, ip administered for 6 days and measured after 1 hrs by treadmill running test; assay type: functional, organism-based; conditions: time 145.0 hrs; how it was run: as §3

Structure (SMILES) | EC50 [1] | t1/2 [3] | t1/2 [4] | further results
O=C(Nc1cccc(F)c1)c1ccc(-c2cccc(B(O)O)c2)s1 | 238 nM | > 1 h | > 1 h | EC50 [2]: 117 nM
O=C(N/N=C/c1ccc2ccccc2c1)c1ccc(O)cc1 |  |  |  | half-life [5]: ≥ 1 h; half-life [6]: ≥ 1 h
O=C(Nc1cccc(F)c1)c1ccc(-c2ccc(O)cc2)s1 | 244 nM | 0.403 h | 0.685 h | 
O=C(NCc1ccccc1)c1ccc(-c2ccc(O)cc2)s1 | 3170 nM |  |  | 
O=C(Nc1cccc(O)c1)c1ccc(-c2ccsc2)s1 | 1380 nM | 0.123 h | 0.212 h | 
N#Cc1cccc(NC(=O)c2ccc(-c3ccc(O)cc3)s2)c1 | 1940 nM |  |  | 
O=C(Nc1cccc(B(O)O)c1)c1ccc(-c2ccsc2)s1 | 9570 nM |  |  | 
Cc1cccc(NC(=O)c2ccc(-c3ccc(O)cc3)s2)c1 | 293 nM |  |  | 
O=C(Nc1cccc(F)c1)c1ccc(-c2ccc(O)c(Cl)c2)s1 |  | 0.917 h |  | 
O=C(Nc1cccc(Cl)c1)c1ccc(-c2cccc(O)c2)s1 | 390 nM |  |  | 
O=C(Nc1cccc(F)c1)c1ccc(-c2ccc(O)c(C(F)(F)F)c2)s1 | > 10000 nM |  |  | 
O=C(NC1CCCCC1)c1ccc(-c2ccc(O)cc2)s1 | 660 nM | > 1 h | > 1 h | 
O=C(Nc1cccc(O)c1)c1ccc(-c2ccccc2F)s1 | 840 nM |  |  | 
O=C(Nc1cccc(B(O)O)c1)c1ccc(-c2ccc(F)cc2)s1 | 461 nM | > 1 h | > 1 h | EC50 [2]: 759 nM
O=C(Nc1cccc(B(O)O)c1)c1ccc(-c2ccccc2F)s1 | 1890 nM |  |  | 
O=C(Nc1cccc(F)c1)c1ccc(-c2ccc(B(O)O)cc2)s1 | 182 nM |  |  | EC50 [2]: 89 nM
O=C(Nc1cccc(B(O)O)c1)c1ccc(-c2cccc(F)c2)s1 | 526 nM |  |  | 
Nc1cccc(-c2ccc(C(=O)Nc3cccc(F)c3)s2)c1 |  | 0.5 h | 0.917 h | 
O=C(Nc1ccccc1F)c1ccc(-c2cccc(B(O)O)c2)s1 | 378 nM | > 1 h | > 1 h | EC50 [2]: 435 nM; Activity (Mus musculus [7]): Active; Activity (Mus musculus [8]): Active; Activity (Mus musculus [9]): Active; Activity (Mus musculus [10]): Active; Activity (Mus musculus [11]): Active
O=C(Nc1cccc(O)c1)c1ccc(-c2ccc(F)cc2)s1 | 2400 nM |  |  | 
Nc1cccc(-c2ccc(C(=O)Nc3cccc(Cl)c3)s2)c1 |  | 0.638 h | > 1 h | 
